Assay results gathered from unrelated publications.
Protocols differ between the studies behind these lines.
Target: Cholinesterase (BCHE, Homo sapiens, UniProt P06276)
Observed: enzyme activity
Action: inhibitor

| SMILES | assay | test system | IC50 |
| --- | --- | --- | --- |
| C=CCn1c2cc(OC(=O)CCCCN3CCN(Cc4ccc(C)cc4)CC3)ccc2c2ccnc(C)c21 | Ellman | – | 581 nM |
| Cc1ccc(S(=O)(=O)n2cc(Br)c(=O)[nH]c2=O)cc1 | Ellman | – | 137 nM |
| CC(C)(C)c1ccc(OP(=O)(Oc2ccc(C(C)(C)C)cc2)Oc2ccc(C(C)(C)C)cc2)cc1 | – | liver microsomes | > 20 µg/mL |
| Cc1cc(O)nc(O)n1 | Ellman | – | 368 nM |
| CC(C)c1ccccc1OP(=O)(Oc1ccccc1C(C)C)Oc1ccccc1C(C)C | – | liver microsomes | > 20 µg/mL |
| C=CCn1c2cc(OC(=O)CCCCN3CCN(Cc4ccc(Cl)cc4)CC3)ccc2c2ccnc(C)c21 | Ellman | – | 674 nM |
| CS(=O)(=O)n1cc(Br)c(=O)[nH]c1=O | Ellman | – | 195 nM |
| CC(C)(C)c1ccccc1OP(=O)(Oc1ccccc1C(C)(C)C)Oc1ccccc1C(C)(C)C | – | liver microsomes | > 20 µg/mL |
| Cn1ccc(=O)n(C)c1=O | Ellman | – | 544 nM |
| C=CCn1c2cc(OC(=O)CCCCCN3CCN(Cc4ccccc4)CC3)ccc2c2ccnc(C)c21 | Ellman | – | 464 nM |
| C#CCN(C)c1nc(NCCCC2CCN(Cc3ccccc3)CC2)c(C#N)cc1C#N | Ellman | – | 1680 nM |
| C[N+](C)(C)CCCCCCCCCC[N+](C)(C)C | – | – | 17400 nM |
